Assay results from ChEMBL document CHEMBL1152548, “Structural and biological evaluation of some loloatin C analogues” (Bioorg Med Chem, 2009).
Converted amounts (≈) assume the structure as drawn.

How the values were obtained:
[1] = test system: Enterococcus faecalis; assay: Antibacterial activity against Enterococcus faecalis ATCC 29212 after 24 to 96 hrs by twofold serial dilution method; assay type: functional
Procedure, shortened: (§1)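 Strains kept at -70 °C, grown at 30 °C on blood agar and suspended in physiological saline to OD 0.1 at 595 nm. The suspension was diluted 10× and 2 µL added to 100 µL nutrient broth with yeast extract. Peptides came from an ethanol stock (4 g/L), were diluted in water and twofold diluted in broth (64 to 1 mg/L). Plates were incubated at 30 °C for 24–96 h. MIC was the lowest concentration inhibiting growth.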

[2] = test system: Bacillus cereus; assay: Antibacterial activity against Bacillus cereus ATCC 11778 after 24 to 96 hrs by twofold serial dilution method; assay type: functional; procedure, shortened: as §1
[3] = test system: erythrocyte (Homo sapiens); assay: Cytotoxicity against human erythrocytes assessed as induction of hemolysis at 10 uL after 4 hrs
[4] = test system: Staphylococcus epidermidis; assay: Antibacterial activity against Staphylococcus epidermidis ATCC 12228 after 24 to 96 hrs by twofold serial dilution method; assay type: functional; procedure, shortened: as §1
[5] = test system: Pseudomonas aeruginosa; assay: Antibacterial activity against Pseudomonas aeruginosa ATCC 27853 after 24 to 96 hrs by twofold serial dilution method; assay type: functional; procedure, shortened: as §1
[6] = test system: Escherichia coli; assay: Antibacterial activity against Escherichia coli ATCC 25922 after 24 to 96 hrs by twofold serial dilution method; assay type: functional; procedure, shortened: as §1
[7] = test system: Staphylococcus aureus; assay: Antibacterial activity against Staphylococcus aureus ATCC 29213 after 24 to 96 hrs by twofold serial dilution method; assay type: functional; procedure, shortened: as §1
[8] = Solubility in 30% DMSO; assay type: physicochemical

SMILES | MIC [1] [mg/L] | MIC [2] [mg/L] | MIC [4] [mg/L] | MIC [5] [mg/L] | MIC [6] [mg/L] | MIC [7] [mg/L] | solubility [8] | Activity [3]
CC(C)C[C@@H]1NC(=O)[C@H](CCCN)NC(=O)[C@H](C(C)C)NC(=O)[C@H](Cc2c[nH]c3ccccc23)NC(=O)[C@@H](CC(=O)O)NC(=O)[C@H](CC(N)=O)NC(=O)[C@H](Cc2ccccc2)NC(=O)[C@H](Cc2c[nH]c3ccccc23)NC(=O)[C@@H]2CCCN2C(=O)[C@@H](Cc2ccc(O)cc2)NC1=O | > 64 | > 64 | > 64 | > 64 | > 64 | > 64 |  | 
CC(C)C[C@@H]1NC(=O)[C@H](CCCN)NC(=O)[C@H](C(C)C)NC(=O)[C@H](Cc2c[nH]c3ccccc23)NC(=O)[C@H](CC(=O)O)NC(=O)[C@H](CC(N)=O)NC(=O)[C@@H](Cc2ccccc2)NC(=O)[C@H](Cc2c[nH]c3ccccc23)NC(=O)[C@@H]2CCCN2C(=O)[C@@H](Cc2ccc(O)cc2)NC1=O [LOLOATIN C] | 8 (≈ 5.99 µM) | 8 (≈ 5.99 µM) | 8 (≈ 5.99 µM) | > 64 | > 64 | 8 (≈ 5.99 µM) |  | Toxic
CC(C)C[C@@H]1NC(=O)[C@H](CCCN)NC(=O)[C@H](C(C)C)NC(=O)[C@H](Cc2c[nH]c3ccccc23)NC(=O)[C@H](CC(=O)O)NC(=O)[C@H](CC(N)=O)NC(=O)[C@H](Cc2ccccc2)NC(=O)[C@H](Cc2c[nH]c3ccccc23)NC(=O)[C@@H]2CCCN2C(=O)[C@@H](Cc2ccc(O)cc2)NC1=O | > 64 | 32 (≈ 24 µM) | 32 (≈ 24 µM) | > 64 | > 64 | 64 (≈ 47.9 µM) | Insoluble | Toxic
CC(C)C[C@@H]1NC(=O)[C@H](CCCN)NC(=O)[C@H](C(C)C)NC(=O)[C@@H]2O[C@H](CNC(=O)[C@H](CC(N)=O)NC(=O)[C@@H](Cc3ccccc3)NC(=O)[C@H](Cc3c[nH]c4ccccc34)NC(=O)[C@@H]3CCCN3C(=O)[C@@H](Cc3ccc(O)cc3)NC1=O)[C@@H](OCc1ccccc1)[C@@H]2O | > 64 | > 64 | > 64 | > 64 | > 64 | > 64 | Insoluble | Non-toxic

The next lines start with results.

MIC [1] [mg/L] | MIC [2] [mg/L] | MIC [4] [mg/L] | MIC [5] [mg/L] | MIC [6] [mg/L] | MIC [7] [mg/L] | solubility [8] | SMILES | Activity [3]
> 64 | > 64 | > 64 | > 64 | > 64 | > 64 |  | CC(C)C[C@@H]1NC(=O)[C@H](CCCN)NC(=O)[C@H](C(C)C)NC(=O)[C@H](Cc2c[nH]c3ccccc23)NC(=O)[C@H](CC(=O)O)NC(=O)[C@@H]2O[C@H](CNC(=O)[C@H](Cc3c[nH]c4ccccc34)NC(=O)[C@@H]3CCCN3C(=O)[C@@H](Cc3ccc(O)cc3)NC1=O)[C@@H](OCc1ccccc1)[C@@H]2O | Non-toxic
> 64 | > 64 | > 64 | > 64 | > 64 | > 64 | Insoluble | CC(C)C[C@@H]1NC(=O)[C@H](CCCN)NC(=O)[C@H](C(C)C)NC(=O)[C@H](Cc2c[nH]c3ccccc23)NC(=O)[C@H](CC(=O)O)NC(=O)[C@H](CC(N)=O)NC(=O)[C@@H](Cc2ccccc2)NC(=O)[C@H](Cc2c[nH]c3ccccc23)NC(=O)[C@@H]2O[C@H](CNC1=O)[C@@H](OCc1ccccc1)[C@@H]2O | Non-toxic
> 64 | 64 (≈ 49.9 µM) | 32 (≈ 24.9 µM) | > 64 | > 64 | > 64 | Insoluble | CC(C)C[C@@H]1NC(=O)[C@H](CCCN)NC(=O)[C@H](C(C)C)NC(=O)[C@@H]2O[C@H](CNC(=O)[C@H](CC(N)=O)NC(=O)[C@H](Cc3ccccc3)NC(=O)[C@H](Cc3c[nH]c4ccccc34)NC(=O)[C@@H]3CCCN3C(=O)[C@@H](Cc3ccc(O)cc3)NC1=O)[C@@H](OCc1ccccc1)[C@@H]2O | Toxic
